Screening data: PubChem BioAssay, several laboratories
PTEN del growth = PTEN-deleted cell growth suppression; AID 827; HCT116 PTEN-null viability, CellTiter-Glo, 60 h; hits give low values; viability, % at 10 µM; 1.2% of 140,000 active;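 active = viability at or below a set limit, 4 SD under the median of all tested compounds, cut at about 3.7% in these data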;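 also: PTEN knockout HCT116 line with beta catenin targeted HCT116 as companion control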
Fibroblast inh = blocks proliferation of human lung fibroblasts; LL 47 human lung fibroblast viability, ATP luminescence; hits give low values; viability, % at 10 µM; 1.1% of 85,000 active; AID 719;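 active = viability at or below 50% in the single dose screen; inactive = viability above 50%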;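 also: compound exposure lasted 72 h before the ATP readout; 100% = median luminescence of untreated cell-only wells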
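Test system: LL 47 human lung fibroblasts / Quantity: 1,150 cells in each well / Medium: IMEM growth medium with 15% fetal bovine serum / Incubation: 72 h compound exposure at 37 °C after overnight plating / Detection: CellTiter-Glo luminescence measuring cellular ATP / Read-out: % viability versus median cells-only luminescence / Benchmarks: cell-only wells, no compound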
H69AR growth 86K = blocks growth of human H69AR lung tumor cells. H69AR lung tumor viability, ATP luminescence, 72 h; hits give low values. viability, % at 10 µM. 6% of 85,000 active. AID 598;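 active = viability at or below 40%; inactive = viability above 40%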;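 also: multidrug resistant small cell line overexpressing MRP-1 efflux transporter; 100% = mean luminescence of untreated control wells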
bCat KO growth = beta-catenin-lacking colon tumor cell growth suppression; AID 818; HCT116 beta-catenin knockout viability, CellTiter-Glo, 60 h; hits give low values; 1.5% of 140,000 active; viability, % at 10 µM;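 active = viability at or under a set limit, the compound median less 4 SD, cut at about 6% in these data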;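 also: 0% = Hyamine 1622 control at 20 µM and 100% = untreated cell control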
HUVEC inhibit = human endothelial cell proliferation inhibition. AID 648. viability, % at 10 µM (by protocol). 1.1% of 86,000 active. HUVEC proliferation, CellTiter-Glo luminescence, 72 h; hits give low values;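 active = viability at or below 30%; inactive = viability above 30%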;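 also: 100% = median luminescence of DMSO-only cell control wells on each plate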
Cav32 inh = inhibitors of human Cav3.2 T-type calcium channel | O95180 | Cav3.2-expressing cells, Fluo-4 calcium fluorescence FDSS; hits give low values | B-score at 10 µM | 4% of 100,000 active;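 active = single-dose well whose peak fluorescence ratio is a statistical outlier from its plate by either plate-standardised score or position-corrected B-score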
Starred values were filed as active, the others as inactive. Sampled rows, rich in hits. Any-hit rate of the full collection: about 7.1%.

Results for COC(=O)c1cccc(NS(C)(=O)=O)c1C ?
PTEN del growth: 83; Fibroblast inh: 102; H69AR growth 86K: 100; bCat KO growth: 83; HUVEC inhibit: 94; Cav32 inh: -1.1

What do the screens show for `Cc1cc2nc3c(=O)n(C4CCCCC4)c(=O)[nH]c3nc2cc1N`?
PTEN del growth: 95; bCat KO growth: 88

What do the screens show for `COc1ccc(-c2cn3c(C)c(C(=O)N4CCc5ccccc5C4)sc3n2)cc1`?
Fibroblast inh: 102; H69AR growth 86K: 22*; HUVEC inhibit: 64

What do the screens show for `CCCCN(Cc1ccccc1)S(=O)(=O)c1cc(Br)cc2c1N(C(C)=O)C(C)C2` (centres undefined)?
PTEN del growth: 47; Fibroblast inh: 98; H69AR growth 86K: 66; bCat KO growth: 41; HUVEC inhibit: 78; Cav32 inh: -3.3*

How did COC(=O)c1ccc(C(=O)OC)c(NC(=O)COC(=O)C2CCC(C(C)(C)C)CC2)c1 (centres undefined) do in these assays?
PTEN del growth: 86; bCat KO growth: 83; Cav32 inh: -4.8*

How did CCOC(=O)c1ccccc1NS(=O)(=O)c1ccc(OCC)cc1 do in these assays?
PTEN del growth: 19; Fibroblast inh: 64; H69AR growth 86K: 13*; bCat KO growth: 15; HUVEC inhibit: 65; Cav32 inh: -1.9

Results for CCCc1nc(SCc2ccccn2)c2c(=O)n(C)c(=O)n(C)c2n1 ?
PTEN del growth: 84; Fibroblast inh: 91; H69AR growth 86K: 71; bCat KO growth: 83; HUVEC inhibit: 79; Cav32 inh: -0.41

What do the screens show for `Cn1cc(C(=O)NC2CCCCCCC2)c(=O)c2cc(S(=O)(=O)N3CCCC3)ccc21`?
PTEN del growth: 80; Fibroblast inh: 49*; H69AR growth 86K: 32*; bCat KO growth: 95; HUVEC inhibit: 52; Cav32 inh: 0.15
